Experimental data from PMC2780016 (Journal of medicinal chemistry, 2009).
“Also recorded” adds a separate entry of the source.

How the values were obtained:
Assay type in all cases: biochemical
[1] = target: T1, human liver CE, hCE1 (CES1) (Homo sapiens, UniProt P23141); experiment: Inhibition of hCE1 hydrolysis of 3; settings: for Ki: read-out: hCE1 Ki ± SE, substrate 3 (o-nitrophenyl acetate); for inhibition of hCE1 (in words): substrate 3
T1 sequence (P23141 18-567): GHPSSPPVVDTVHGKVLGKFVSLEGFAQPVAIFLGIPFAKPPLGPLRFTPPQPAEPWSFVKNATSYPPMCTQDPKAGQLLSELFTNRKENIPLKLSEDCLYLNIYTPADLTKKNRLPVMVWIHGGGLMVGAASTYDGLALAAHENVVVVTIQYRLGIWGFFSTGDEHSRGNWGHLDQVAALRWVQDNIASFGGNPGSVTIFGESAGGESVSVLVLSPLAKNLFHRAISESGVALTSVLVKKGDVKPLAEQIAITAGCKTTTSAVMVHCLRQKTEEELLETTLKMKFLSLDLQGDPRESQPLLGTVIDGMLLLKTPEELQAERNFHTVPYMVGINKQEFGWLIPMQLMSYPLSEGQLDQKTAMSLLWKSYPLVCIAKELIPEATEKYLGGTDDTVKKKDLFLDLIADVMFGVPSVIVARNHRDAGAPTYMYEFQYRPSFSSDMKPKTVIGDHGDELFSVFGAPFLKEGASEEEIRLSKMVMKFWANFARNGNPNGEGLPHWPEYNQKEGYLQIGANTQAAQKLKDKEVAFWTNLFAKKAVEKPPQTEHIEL

[2] = target: T2, human intestinal CE (hiCE, CES2) (Homo sapiens, UniProt O00748)
T2 sequence (O00748 27-559): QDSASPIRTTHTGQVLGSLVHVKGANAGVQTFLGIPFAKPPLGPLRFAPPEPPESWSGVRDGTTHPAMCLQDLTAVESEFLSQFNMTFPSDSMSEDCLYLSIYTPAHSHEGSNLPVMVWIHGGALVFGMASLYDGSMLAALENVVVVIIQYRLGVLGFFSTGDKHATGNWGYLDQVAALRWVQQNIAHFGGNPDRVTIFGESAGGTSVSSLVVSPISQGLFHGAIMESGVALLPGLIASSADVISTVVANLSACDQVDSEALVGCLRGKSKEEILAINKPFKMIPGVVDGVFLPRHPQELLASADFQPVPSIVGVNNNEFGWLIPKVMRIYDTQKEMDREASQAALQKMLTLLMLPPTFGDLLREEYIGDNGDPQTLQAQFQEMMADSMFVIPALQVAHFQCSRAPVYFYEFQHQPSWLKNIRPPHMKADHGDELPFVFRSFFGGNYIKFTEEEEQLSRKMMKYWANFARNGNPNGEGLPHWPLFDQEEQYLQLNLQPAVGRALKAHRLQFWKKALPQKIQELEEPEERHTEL

[3] = target: T3, hiCE (Homo sapiens, UniProt O00748); experiment: Inhibition of the metabolism of heroin and cocaine; settings: data not shown; Hatfield et al, manuscript in preparation
T3 sequence (O00748 27-559): T2 sequence (O00748 27-559)

[4] = target: hAChE (Homo sapiens, UniProt P22303); experiment: Inhibition of acetylcholinesterase, acetylthiocholine substrate; settings: data not shown
Sequence of hAChE (P22303 32-614): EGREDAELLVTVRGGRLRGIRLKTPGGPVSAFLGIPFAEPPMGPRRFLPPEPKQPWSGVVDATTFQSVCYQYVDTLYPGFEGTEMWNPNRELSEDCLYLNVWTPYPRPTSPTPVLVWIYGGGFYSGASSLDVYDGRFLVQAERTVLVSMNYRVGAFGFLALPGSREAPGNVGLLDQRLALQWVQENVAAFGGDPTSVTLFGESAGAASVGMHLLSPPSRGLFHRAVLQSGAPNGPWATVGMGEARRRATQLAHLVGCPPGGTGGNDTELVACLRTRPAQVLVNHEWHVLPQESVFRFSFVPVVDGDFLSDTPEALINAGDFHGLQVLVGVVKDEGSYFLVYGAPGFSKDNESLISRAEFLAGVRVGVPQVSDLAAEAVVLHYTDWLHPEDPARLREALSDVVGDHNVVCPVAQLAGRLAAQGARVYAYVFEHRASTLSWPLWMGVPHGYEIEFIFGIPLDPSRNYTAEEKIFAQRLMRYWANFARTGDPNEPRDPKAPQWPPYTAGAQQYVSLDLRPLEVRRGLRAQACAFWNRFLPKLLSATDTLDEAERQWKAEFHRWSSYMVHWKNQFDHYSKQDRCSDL
Outline: (§1)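 Purified human AChE and BChE were obtained commercially. Test compounds were dissolved in DMSO (stock typically 10mM) immediately before analysis. Inhibition was measured by the previously reported method, with acetylthiocholine as substrate for hAChE and butyrylthiocholine for hBChE.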

[5] = target: hBChE (Homo sapiens, UniProt P06276); experiment: Inhibition of butyrylcholinesterase, butyrylthiocholine substrate; settings: data not shown
Sequence of hBChE (P06276 29-602): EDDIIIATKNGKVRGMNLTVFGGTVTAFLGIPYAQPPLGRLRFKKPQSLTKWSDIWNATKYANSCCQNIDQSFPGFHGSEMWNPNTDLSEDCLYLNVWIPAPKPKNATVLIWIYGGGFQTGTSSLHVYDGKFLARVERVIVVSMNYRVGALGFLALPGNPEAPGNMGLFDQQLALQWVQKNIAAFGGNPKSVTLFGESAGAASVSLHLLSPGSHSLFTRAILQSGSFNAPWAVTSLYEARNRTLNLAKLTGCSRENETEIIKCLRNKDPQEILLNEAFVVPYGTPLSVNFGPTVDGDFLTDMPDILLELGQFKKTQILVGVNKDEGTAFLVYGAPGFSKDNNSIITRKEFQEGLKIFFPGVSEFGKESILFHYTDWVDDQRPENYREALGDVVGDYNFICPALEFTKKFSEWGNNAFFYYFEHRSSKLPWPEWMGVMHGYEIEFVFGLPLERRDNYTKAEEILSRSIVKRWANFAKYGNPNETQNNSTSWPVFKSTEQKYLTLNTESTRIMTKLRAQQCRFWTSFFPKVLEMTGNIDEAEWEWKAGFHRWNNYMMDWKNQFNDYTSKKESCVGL
Outline: as §1

Compound | inhibition of hCE1 (in words) [1] | inhibition of hiCE (in words) ([2]; substrate 3) | inhibition of hAChE (in words) [4] | inhibition of hBChE (in words) [5] | further results
4,6-dimethyl-N1,N3- diphenylbenzene-1,3- disulfonamide [compound 4] |  |  |  |  | Ki [1]: > 100 µM
O=S(=O)(Nc1ccc(NS(=O)(=O)c2ccc(Cl)cc2)cc1)c1ccc(Cl)cc1 [compound 11, N,N'-(1,4-phenylene)bis(4-chlorobenzenesulfonamide)] | weak activity |  |  |  | fold more potent against hiCE than hCE1 ([2]; ratio of Ki values hCE1 vs hiCE, substrate 3): over 250 fold
O=S(=O)(Nc1ccc(NS(=O)(=O)c2cccc(Br)c2)cc1)c1cccc(Br)c1 [compound 18, N,N'-(1,4-phenylene)bis(3-bromobenzenesulfonamide)] |  |  |  |  | inhibition of the metabolism of heroin and cocaine (in words) [3]: can also inhibit the metabolism of heroin and cocaine
O=S(=O)(Nc1ccc(NS(=O)(=O)c2cc(Cl)c(Cl)cc2Cl)cc1)c1cc(Cl)c(Cl)cc1Cl [compound 28, N,N'-(1,4-phenylene)bis(2,4,5-trichlorobenzenesulfonamide)] | inactive | did not inhibit the enzyme; also recorded: loss of biological activity; also recorded: do not inhibit hiCE; also recorded: inactive | inactive | inactive | 
O=C(O)c1ccc(S(=O)(=O)Nc2ccc(NS(=O)(=O)c3ccc(F)cc3)cc2)cc1 [compound 39, 4-(N-(4-(4-fluorophenylsulfonamido)phenyl)sulfamoyl) benzoic acid] | inactive | did not inhibit the enzyme; also recorded: do not inhibit hiCE; also recorded: inactive | inactive | inactive | 
CNC(=O)c1ccc(S(=O)(=O)Nc2ccc(NS(=O)(=O)c3ccc(F)cc3)cc2)cc1 [compound 41, 4-(N-(4-(4-fluorophenylsulfonamido)phenyl)sulfamoyl)-N-methyl benzamide] | inactive | did not inhibit the enzyme; also recorded: do not inhibit hiCE; also recorded: inactive | inactive | inactive | 
O=S(=O)(Nc1c(F)c(F)c(NS(=O)(=O)c2ccc(Br)cc2)c(F)c1F)c1ccc(Br)cc1 [compound 54, N,N'-(2,3,5,6-tetrafluoro-1,4-phenylene) bis(4-bromobenzenesulfonamide)] |  |  |  |  | inhibition of the metabolism of heroin and cocaine (in words) [3]: can also inhibit the metabolism of heroin and cocaine
O=S(=O)(Nc1ccc2c(c1)Cc1cc(NS(=O)(=O)c3ccccc3)ccc1-2)c1ccccc1 [compound 56] |  |  |  |  | fold more potent at inhibiting hiCE than compound 8 ([2]; comparison of inhibition constants of 8 and 56): ~11 fold
N,N'-(1,4-phenylene)bis(4-fluoro-2-methyl benzene sulfonamide) [compound 36] |  |  |  |  | Ki ([2]; read-out: hiCE Ki ± SE, substrate 3 (o-nitrophenyl acetate)): 0.273 ± 0.033 µM; Ki [1]: > 100 µM
